Measured values gathered from unrelated publications.
Target: Cholinesterase (BCHE, Homo sapiens, UniProt P06276)
Read-out: enzyme activity
Action: inhibitor

Cn1ccc(=O)n(C)c1=O
IC50 (Ellman): 544 nM

CC(C)c1ccccc1OP(=O)(Oc1ccccc1C(C)C)Oc1ccccc1C(C)C
IC50 (liver microsomes): > 20 µg/mL

O=c1[nH]cc(CO)c(=O)[nH]1
IC50 (Ellman): 443 nM

C=CCn1c2cc(OC(=O)CCCCN3CCN(Cc4cccc(Cl)c4)CC3)ccc2c2ccnc(C)c21
IC50 (Ellman): 568 nM

Cc1ccccc1OP(=O)(Oc1ccccc1C)Oc1ccccc1C
IC50: ~330 nM

Clc1ccc(Nc2nc3ccccc3c3[nH]c(C4CCCCC4)nc23)cc1Cl
IC50: 4910 nM

C=CCn1c2cc(OC(=O)CCCCCN3CCN(Cc4ccccc4)CC3)ccc2c2ccnc(C)c21
IC50 (Ellman): 464 nM

Cc1ccc(S(=O)(=O)n2cc(Br)c(=O)[nH]c2=O)cc1
IC50 (Ellman): 137 nM

C=CCn1c2cc(OC(=O)CCCCN3CCN(Cc4ccc(Cl)cc4)CC3)ccc2c2ccnc(C)c21
IC50 (Ellman): 674 nM

C#CCN(C)c1nc(NCCCC2CCN(Cc3ccccc3)CC2)c(C#N)cc1C#N
IC50 (Ellman): 1680 nM

O=c1[nH]cc(Br)c(=O)[nH]1
IC50 (Ellman): 292 nM

CC(C)(C)c1ccccc1OP(=O)(Oc1ccccc1C(C)(C)C)Oc1ccccc1C(C)(C)C
IC50 (liver microsomes): > 20 µg/mL
